According to ChEMBL document CHEMBL1123882, “Potential antitumor agents. 51. Synthesis and antitumor activity of substituted phenazine-1-carboxamides” (J Med Chem, 1987):

What was measured:
L1210 [1] = test: Tested for comparative cytotoxicity as ratio of IC50 value, relative to OMe derivative (1.00).; assay type: functional, Mus musculus
L1210 [2] = test: Tested for comparative cytotoxicity as ratio of IC50 value, relative to 3-substituted derivative (1.00).; assay type: functional, Mus musculus
P388 [3] = test: Optimal dose in mg/kg administered intraperitoneally on days 1,5 and 9 required to inhibit the growth of P388 leukemia cells was determined (in vivo); assay type: functional, Mus musculus
Outline: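 Mice were inoculated ip with 10^6 P388 cells. Drug was given ip as a solution in 0.1 mL 30% v/v EtOH/water on days 1, 5 and 9. The optimal dose (mg/kg per day) is the one giving maximal increase in life span; survivors were scored at 50 days, in groups of six.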

[4] = system: Lewis lung carcinoma cell line; test: Optimal dose required after intraperitoneal administration on days 5,9 and 13 to inhibit the growth of lewis lung carcinoma (LL) cells was determined (in vivo); assay type: functional, Mus musculus
Outline: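 Mice were inoculated iv with 10^6 Lewis lung cells. Drug was given ip in 0.1 mL 30% v/v EtOH/water on days 5, 9 and 13. The optimal dose (mg/kg per day) is the one giving maximal increase in life span; survivors were scored at 60 days, in groups of six.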

[5] = Lipophilicity (HPLC); assay type: physicochemical
L1210 [6] = test: Nanomolar concentration required to reduce the growth of L1210 cells in culture to 50% of control values after 70 h (in vitro); assay type: functional, cell-based; conditions: Mus musculus, L1210, 70 h
Outline: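 L1210 cells were grown in culture with drug for 70 h. IC50 is the drug concentration (nM) reducing growth to 50% of control values.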

P388 [7] = test: (§1) Average increase in life span of treated animals over control groups of tumor-bearing untreated animals when given at optimal dose (in vivo); assay type: functional, Mus musculus
Outline: (§2)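 Mice inoculated ip with 10^6 P388 cells (drug ip on days 1, 5, 9) or iv with 10^6 Lewis lung cells (drug ip on days 5, 9, 13). Drug given as a solution in 0.1 mL 30% v/v EtOH/water, in mg/kg per day. Value is the average life-span increase versus untreated tumor-bearing controls at the optimal dose. Significance thresholds: ILS >20% (P388), >40% (LL). Groups of six.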

[8] = system: Lewis lung carcinoma cell line; test: as §1; assay type: functional, Mus musculus; outline: as §2
P388 [9] = test: (§3) Average increase in life span of treated animals over control groups of tumor-bearing untreated animals when given at optimal dose; NA means no significant activity (in vivo); assay type: functional, organism-based; conditions: Mus musculus
Outline: (§4)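 Mice received drug ip as a solution in 0.1 mL 30% v/v EtOH/water at the optimal dose. For P388, 10^6 cells were inoculated ip and drug given on days 1, 5 and 9. For LL, 10^6 cells were inoculated iv and drug given on days 5, 9 and 13. ILS is the mean life-span increase over untreated tumor-bearing controls, significant above 20% (P388) or 40% (LL). Groups were of six. NA means no significant activity up to acutely toxic doses.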

[10] = system: Lewis lung carcinoma cell line; test: as §3; assay type: functional, organism-based; conditions: Mus musculus; outline: as §4

Structure (SMILES)	Ratio (L1210 [1])	Ratio (L1210 [2])	OD (P388 [3]) [mg/kg/day]	OD [4] [mg/kg/day]	Rm [5]	IC50 (L1210 [6]) [nM]	ILS max (P388 [7])	ILS max [8]	ILSmax (P388 [9])	ILS max [10]	ILSmax [10]
COc1cc(C(N)=O)c2nc3ccccc3nc2c1	1	1									
CN(C)CCNC(=O)c1cccc2nc3c(Cl)cccc3nc12			150	150	-0.18	780	56	49			
COc1cccc2nc3c(C(N)=O)cccc3nc12	1	6									
CN(C)CCNC(=O)c1c(Cl)ccc2nc3ccccc3nc12			100		-0.27	14900			Not significant		
Cc1ccc(C(N)=O)c2nc3ccccc3nc12	0.7	1									
Cc1ccc2nc3c(C(N)=O)cccc3nc2c1	0.4	3.7									
Cc1cccc2nc3c(C(N)=O)cccc3nc12	0.6	2									
NC(=O)c1cccc2nc3cc(Cl)ccc3nc12	0.3	7.1									
COc1ccc2nc3cccc(C(=O)NCCN(C)C)c3nc2c1			100	150	-0.33	1050	39			Not significant	
COc1ccc2nc3c(C(N)=O)cccc3nc2c1	1	5									
COc1ccc2nc3cccc(C(N)=O)c3nc2c1	1	1.4									
CN(C)CCNC(=O)c1cccc2nc3cc(Cl)ccc3nc12			65	65	-0.13	1140	20				Not significant
CN(C)CCNC(=O)c1cccc2nc3ccc4ccccc4c3nc12			30	45	-0.05	33	98	56			
NC(=O)c1cccc2nc3ccc(Cl)cc3nc12	0.6	4.2									
COc1cccc2nc3cccc(C(=O)NCCN(C)C)c3nc12			100	100	-0.42	48	106	128			
COc1cc(C(=O)NCCN(C)C)c2nc3ccccc3nc2c1			100	150	-0.25	830	22			Not significant	
CCN(CC)CCNC(=O)c1cccc2nc3ccccc3nc12			225	150	0.09	2100	43			Not significant	
Cc1ccc2nc3cccc(C(=O)NCCN(C)C)c3nc2c1			150	225	-0.2	630	60	81			
COc1cccc2nc3cccc(C(N)=O)c3nc12	1	0.05									

Structure (SMILES)	Ratio (L1210 [1])	Ratio (L1210 [2])	OD (P388 [3]) [mg/kg/day]	OD [4] [mg/kg/day]	Rm [5]	IC50 (L1210 [6]) [nM]	ILS max (P388 [7])	ILS max [8]	ILSmax (P388 [9])	ILS max [10]	ILSmax [10]
Cc1cccc2nc3cccc(C(=O)NCCN(C)C)c3nc12			65	65	-0.23	42	45	62			
Cc1cccc2nc3cccc(C(N)=O)c3nc12	0.9	0.1									
Cc1cc(C(N)=O)c2nc3ccccc3nc2c1	0.5	1									
CN(C)CCNC(=O)c1cccc2nc3c(ccc4ccccc43)nc12			45	45	-0.32	310	29			Not significant	
COc1ccc(C(N)=O)c2nc3ccccc3nc12	1	0.6									
NC(=O)c1cc(Cl)cc2nc3ccccc3nc12	0.4	1									
COc1ccc2nc3ccccc3nc2c1C(=O)NCCN(C)C			225	225	-0.5	1620	33	43			
Cc1cc(C(=O)NCCN(C)C)c2nc3ccccc3nc2c1			225	225	-0.15	410	91	158			
CN(C)CCNC(=O)c1cccc2nc3ccc(Cl)cc3nc12			100	100	-0.2	670	64	64			
CN(C)CCNC(=O)c1cccc2nc3ccccc3nc12			150	150	-0.29	1400	88	57			
Cc1cccc2nc3c(C(=O)NCCN(C)C)cccc3nc12			150	150	-0.01	820	58			Not significant	
Cc1ccc2nc3c(C(=O)NCCN(C)C)cccc3nc2c1			150	100	-0.18	1500	29			Not significant	
CN(C)CCNC(=O)c1cc2ccccc2c2nc3ccccc3nc12			65	65	0.11	170	84			Not significant	
CN(C)CCNC(=O)c1cccc2nc3cccc(Cl)c3nc12			30	45	-0.37	11	61	124			
CN(C)CCNC(=O)c1cc(Cl)cc2nc3ccccc3nc12			150	150	-0.06	160	106	63			
Cc1ccc2nc3cccc(C(N)=O)c3nc2c1	0.9	1.5									
NC(=O)c1cccc2nc3c(Cl)cccc3nc12	0.6	5									
NC(=O)c1cccc2nc3cccc(Cl)c3nc12	0.2	0.07									
